Results taken from ChEMBL document CHEMBL3414461, “Clerodane type diterpene as a novel antifungal agent from Polyalthia longifolia var. pendula” (Eur J Med Chem, 2015).
In brackets after ≈: the same amount, converted by molar mass. Activity calls are given as the source filed them. No cut-off for these calls is given here.

Assays:
[1] = test system: Candida albicans; experiment: Antifungal activity against Candida albicans NCIM 3557 assessed as inhibition of 50% germ tube formation; assay type: functional
[2] = test system: Fusarium oxysporum; experiment: Antifungal activity against Fusarium oxysporum NCIM 1043 after 24 to 48 hrs by microbroth dilution method; assay type: functional
Summary of the method: (§1)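 Broth microdilution per CLSI. DMSO stock diluted 1:40 in YPG medium, then two-fold serial dilution across […] range. Inoculum: log-phase yeast cells (~2 × 10^4 cfu/mL) grown in YPG broth, or spores for phytopathogens. Incubated 24–48 h; growth read as absorbance at 600 nm. MIC is the lowest concentration giving >90% growth inhibition versus control; IC50 is the concentration giving 50% inhibition.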

[3] = test system: Nakaseomyces glabratus; experiment: Antifungal activity against Candida glabrata NCIM 3237 after 24 to 48 hrs by microbroth dilution method; assay type: functional; summary of the method: as §1
[4] = Cytotoxicity against sheep RBC assessed as haemolytic activity at 1200 uM after 2 hrs by spectrophotometry; assay type: cell-based, Ovis aries, Erythrocyte; conditions: sheep red blood cells, read-out: Activity
Summary of the method: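 Sheep RBCs washed with PBS (pH 7.0), resuspended to a 4% suspension, mixed 1:1 with PBS containing test compound. Incubated 37 °C for 2 h, centrifuged 2000 rpm for 5 min, supernatant absorbance read at 545 nm. PBS set as 0% lysis and 0.1% Triton X-100 as 100%. Percent haemolysis calculated relative to these; triplicates averaged.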

[5] = test system: Neurospora crassa; experiment: Antifungal activity against Neurospora crassa NCIM 870 after 24 to 48 hrs by microbroth dilution method; assay type: functional; summary of the method: as §1
[6] = test system: Candida albicans; experiment: Antifungal activity against Candida albicans NCIM 3471 after 24 to 48 hrs by microbroth dilution method; assay type: functional; summary of the method: as §1
[7] = test system: Aspergillus niger; experiment: Antifungal activity against Aspergillus niger NCIM 628 after 24 to 48 hrs by microbroth dilution method; assay type: functional; summary of the method: as §1
[8] = test system: Aspergillus fumigatus; experiment: Antifungal activity against Aspergillus fumigatus NCIM 902 after 24 to 48 hrs by microbroth dilution method; assay type: functional; summary of the method: as §1
[9] = test system: Candida albicans; experiment: Antifungal activity against Candida albicans NCIM 3557 after 24 to 48 hrs by microbroth dilution method; assay type: functional; summary of the method: as §1
[10] = test system: Cryptococcus neoformans; experiment: Antifungal activity against Cryptococcus neoformans NCIM 3542 after 24 to 48 hrs by microbroth dilution method; assay type: functional; summary of the method: as §1
[11] = test system: Candida albicans; experiment: Induction of ROS generation in Candida albicans NCIM 3557 at 25.2 to 100.6 uM after 60 mins by DCFH-DA staining-based fluorescence assay; assay type: functional, organism-based
[12] = test system: Candida albicans; experiment: Induction of ROS generation in Candida albicans NCIM 3557 at 50.3 to 201.2 uM after 200 mins by DHR123 staining-based fluorescence assay; assay type: functional, organism-based
Summary of the method: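 1×10^6 C. albicans NCIM3557 cells grown in YPG broth with compound at 37 °C for 200 min. Cells washed, then DHR123 added at […] final (from ethanol stock) in PBS for 30 min. Cells washed, resuspended in PBS, and fluorescence read (ex 480/em 525 nm) by epifluorescence microscopy. Untreated cells served as negative control and H2O2-treated cells as positive control.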

## CC1=CCC[C@@H]2[C@@](C)(CCC3=CC(=O)OC3OC(=O)OC(C)(C)C)[C@H](C)CC[C@@]12C (mixture of isomers)
[1]
  Concentration for 50% inhibition of germ tube formation (IC50): 153.1 µM
[2]
  MIC90: > 600 µM
[3]
  MIC90: > 600 µM
[4]
  hemolysis at 2 h, 1200 µM: < 15%
[5]
  MIC90: > 600 µM
[6]
  MIC90: > 600 µM
[7]
  MIC90: > 600 µM
[8]
  MIC90: > 600 µM
[9]
  MIC90: > 600 µM
[10]
  MIC90: > 600 µM

## CC(=O)OC1OC(=O)C=C1CC[C@@]1(C)[C@H](C)CC[C@@]2(C)C(C)=CCC[C@H]12 (mixture of isomers)
[1]
  Concentration for 50% inhibition of germ tube formation (IC50): 177.8 µM
[2]
  MIC90: > 600 µM
[3]
  MIC90: > 600 µM
[4]
  hemolysis at 2 h, 1200 µM: < 15%
[5]
  MIC90: > 600 µM
[6]
  MIC90: > 600 µM
[7]
  MIC90: > 600 µM
[8]
  MIC90: > 600 µM
[9]
  MIC90: > 600 µM
[10]
  MIC90: > 600 µM

## CC1=CCC[C@@H]2[C@@](C)(CCC3=CC(=O)O[C@@H]3O)[C@H](C)CC[C@@]12C
[1]
  Concentration for 50% inhibition of germ tube formation (IC50): 25.14 µM
[2]
  MIC90: 805 µM (≈ 256 µg/mL)
[3]
  MIC90: 805 µM (≈ 256 µg/mL)
[4]
  hemolysis at 2 h, 1200 µM: < 15%
[11]
  Activity: Active
[12]
  Activity: Active
[5]
  MIC90: 201 µM (≈ 64.1 µg/mL)
[6]
  MIC90: 805 µM (≈ 256 µg/mL)
[7]
  MIC90: 805 µM (≈ 256 µg/mL)
[8]
  MIC90: 805 µM (≈ 256 µg/mL)
[9]
  MIC90: 50.3 µM (≈ 16 µg/mL)
[10]
  MIC90: 101 µM (≈ 32 µg/mL)

## C[C@@H]1CC[C@]2(C)[C@H](CC[C@@H]3O[C@@]32C)[C@@]1(C)CCC1=CC(=O)O[C@@H]1O
[1]
  Concentration for 50% inhibition of germ tube formation (IC50): 191.6 µM
[2]
  MIC90: > 600 µM
[3]
  MIC90: > 600 µM
[4]
  hemolysis at 2 h, 1200 µM: < 15%
[5]
  MIC90: > 600 µM
[6]
  MIC90: > 600 µM
[7]
  MIC90: > 600 µM
[8]
  MIC90: > 600 µM
[9]
  MIC90: > 600 µM
[10]
  MIC90: > 600 µM
